Laboratory results taken from ChEMBL document CHEMBL1135657, “Novel dual inhibitors of AChE and MAO derived from hydroxy aminoindan and phenethylamine as potential treatment for Alzheimer's disease” (J Med Chem, 2002).

Tests used:
Butyrylcholinesterase [1] = target: T1, Butyrylcholinesterase (Equus caballus, UniProt Q9N1N9); experiment: In vitro inhibitory concentration against Butyrylcholinesterase of horse serum; value ranges from 7.65-13.2
Summary of the method: (§1)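 Ellman assay followed, with 200 µM butyrylthiocholine as substrate. Runs were in triplicate with four-point dose-response curves. IC50 and fiducial limits came from log concentration versus % inhibition.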

Acetylcholinesterase [2] = target: T2, Acetylcholinesterase (Homo sapiens, UniProt P22303); experiment: In vitro inhibitory concentration against purified Acetylcholinesterase of human erythrocytes; value ranges from […]-[…]
T2 sequence (P22303 whole entry): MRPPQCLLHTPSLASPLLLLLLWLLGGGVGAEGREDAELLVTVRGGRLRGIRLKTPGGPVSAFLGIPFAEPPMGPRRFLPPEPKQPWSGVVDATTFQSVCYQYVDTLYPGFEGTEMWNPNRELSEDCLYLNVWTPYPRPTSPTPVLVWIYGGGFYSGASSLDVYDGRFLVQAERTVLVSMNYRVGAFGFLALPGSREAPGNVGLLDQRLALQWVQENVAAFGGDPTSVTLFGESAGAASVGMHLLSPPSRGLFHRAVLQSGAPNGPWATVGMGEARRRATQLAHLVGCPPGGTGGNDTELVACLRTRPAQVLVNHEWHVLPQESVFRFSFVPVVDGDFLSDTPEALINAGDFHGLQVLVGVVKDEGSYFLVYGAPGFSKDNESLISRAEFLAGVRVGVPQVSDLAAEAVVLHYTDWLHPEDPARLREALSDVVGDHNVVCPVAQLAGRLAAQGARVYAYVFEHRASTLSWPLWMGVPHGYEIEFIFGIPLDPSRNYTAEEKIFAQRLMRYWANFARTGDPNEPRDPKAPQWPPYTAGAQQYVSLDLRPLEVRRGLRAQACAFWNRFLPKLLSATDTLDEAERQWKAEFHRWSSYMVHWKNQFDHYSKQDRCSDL

Butyrylcholinesterase [3] = target: T1, Butyrylcholinesterase; experiment: In vitro inhibitory concentration against Butyrylcholinesterase of horse serum; value ranges from 0.16-0.41; summary of the method: as §1
Acetylcholinesterase [4] = target: T2, Acetylcholinesterase; experiment: In vitro inhibitory concentration against purified Acetylcholinesterase of human erythrocytes; value ranges from 0.18-0.32
[5] = target: T3, Amine oxidase [flavin-containing] A (Rattus norvegicus, UniProt P21396); experiment: In vitro inhibitory concentration against Monoamine oxidase A of rat brain homogenates; value ranges from 1.3-5.6; assay type: tissue-based
T3 sequence (P21396 whole entry): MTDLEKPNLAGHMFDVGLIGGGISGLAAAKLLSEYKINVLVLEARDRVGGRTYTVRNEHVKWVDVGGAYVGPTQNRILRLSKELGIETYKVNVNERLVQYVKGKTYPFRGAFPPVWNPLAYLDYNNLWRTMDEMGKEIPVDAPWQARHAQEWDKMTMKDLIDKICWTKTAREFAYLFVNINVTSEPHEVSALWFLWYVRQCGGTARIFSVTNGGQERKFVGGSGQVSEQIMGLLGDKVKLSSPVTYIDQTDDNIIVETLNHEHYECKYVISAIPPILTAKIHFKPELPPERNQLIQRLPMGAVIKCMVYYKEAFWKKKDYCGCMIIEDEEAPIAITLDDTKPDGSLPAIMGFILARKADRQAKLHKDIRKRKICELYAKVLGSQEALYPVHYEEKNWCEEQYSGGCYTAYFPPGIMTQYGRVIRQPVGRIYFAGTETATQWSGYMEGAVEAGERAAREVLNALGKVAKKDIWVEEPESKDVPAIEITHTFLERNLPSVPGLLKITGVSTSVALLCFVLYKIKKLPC

[6] = target: T4, Amine oxidase [flavin-containing] B (Rattus norvegicus, UniProt P19643); experiment: In vitro inhibitory concentration against Monoamine oxidase B of rat brain homogenates; value ranges from 11-52; assay type: tissue-based
T4 sequence (P19643 whole entry): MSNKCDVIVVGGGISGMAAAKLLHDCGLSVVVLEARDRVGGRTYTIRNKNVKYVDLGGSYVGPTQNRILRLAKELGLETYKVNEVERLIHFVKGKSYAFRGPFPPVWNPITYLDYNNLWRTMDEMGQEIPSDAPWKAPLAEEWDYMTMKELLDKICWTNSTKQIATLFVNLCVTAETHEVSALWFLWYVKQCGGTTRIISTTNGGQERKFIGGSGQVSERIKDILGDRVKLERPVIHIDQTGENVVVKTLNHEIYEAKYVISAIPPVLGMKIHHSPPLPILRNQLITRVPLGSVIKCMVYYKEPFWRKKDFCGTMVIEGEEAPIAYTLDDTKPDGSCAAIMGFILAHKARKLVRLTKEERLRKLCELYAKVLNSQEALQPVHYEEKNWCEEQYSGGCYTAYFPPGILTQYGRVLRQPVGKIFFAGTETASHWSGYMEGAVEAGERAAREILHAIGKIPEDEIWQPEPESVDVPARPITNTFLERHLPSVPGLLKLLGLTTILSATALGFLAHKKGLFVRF

[7] = Pseudo-first order rate constant for carbamoylation of ACHE at 2.5(uM) concentration; assay type: ADME
Summary of the method: (§2)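 Human erythrocyte AChE, Ellman method with 200 µM […] substrate, 0.1 M phosphate buffer pH 7.4, 37 °C. Progressive inhibition followed at 4–5 inhibitor concentrations. Pseudo-first-order carbamylation rate constants k_obs (min⁻¹) derived as per Bar-On et al. and reported ±SEM. Apparent bimolecular rate constant k_i calculated from these.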

[8] = target: T4, Amine oxidase [flavin-containing] B; experiment: In vitro inhibitory concentration against Monoamine oxidase B of rat brain homogenates; value ranges from 0.8-2.9; assay type: tissue-based
[9] = Bimolecular rate constant for carbamoylation of ACHE; assay type: ADME
Summary of the method: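 Human erythrocyte AChE preincubated with inhibitor at 37 °C in 0.1 M phosphate buffer, pH 7.4, under Ellman conditions with 200 µM […]. Pseudo-first-order rate constants (k_obs) for progressive inhibition were obtained at 4-5 inhibitor concentrations. The apparent bimolecular carbamylation constant k_i was calculated from these.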

[10] = Pseudo-first order rate constant for carbamoylation of ACHE at 20 (uM) concentration; assay type: ADME; summary of the method: as §2
[11] = Pseudo-first order rate constant for carbamoylation of ACHE at 5 (uM) concentration; assay type: ADME; summary of the method: as §2
[12] = Pseudo-first order rate constant for carbamoylation of ACHE at 10 (uM) concentration; assay type: ADME; summary of the method: as §2
[13] = target: T3, Amine oxidase [flavin-containing] A; experiment: In vitro inhibitory concentration against Monoamine oxidase A of rat brain homogenates; value ranges from 8-43; assay type: tissue-based
[14] = Pseudo-first order rate constant for carbamoylation of ACHE at 40 (uM) concentration; assay type: ADME; summary of the method: as §2
Butyrylcholinesterase [15] = target: T1, Butyrylcholinesterase; experiment: In vitro inhibitory concentration against Butyrylcholinesterase of horse serum; value ranges from 0.64-0.89
Acetylcholinesterase [16] = target: T2, Acetylcholinesterase; experiment: In vitro inhibitory concentration against purified Acetylcholinesterase of human erythrocytes; value ranges from 2.36-4.22
[17] = Pseudo-first order rate constant for carbamoylation of ACHE at 50 (uM) concentration; assay type: ADME
Summary of the method: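 Human erythrocyte AChE, same Ellman conditions: 200 µM […], 60 min preincubation at 37 °C, 0.1 M phosphate pH 7.4. Progressive inhibition followed at 4-5 inhibitor concentrations. Pseudo-first-order k_obs (min⁻¹) derived per concentration; apparent bimolecular carbamylation constant k_i calculated from these.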

Acetylcholinesterase [18] = target: T2, Acetylcholinesterase; experiment: In vitro inhibitory concentration against purified Acetylcholinesterase of human erythrocytes; value ranges from 1.32-2.23
[19] = target: T3, Amine oxidase [flavin-containing] A; experiment: In vitro inhibitory concentration against Monoamine oxidase A of rat brain homogenates; value ranges from 0.09-0.16; assay type: tissue-based
Butyrylcholinesterase [20] = target: T1, Butyrylcholinesterase; experiment: In vitro inhibitory concentration against Butyrylcholinesterase of horse serum; value ranges from 0.73-0.77; summary of the method: as §1
[21] = target: T4, Amine oxidase [flavin-containing] B; experiment: In vitro inhibitory concentration against Monoamine oxidase B of rat brain homogenates; value ranges from 0.3-1.2; assay type: tissue-based
Butyrylcholinesterase [22] = target: T1, Butyrylcholinesterase; experiment: In vitro inhibitory concentration against Butyrylcholinesterase of horse serum; value ranges from 0.70-0.92; summary of the method: as §1
Acetylcholinesterase [23] = target: T2, Acetylcholinesterase
[24] = target: T3, Amine oxidase [flavin-containing] A; experiment: In vitro inhibitory concentration against Monoamine oxidase A of rat brain homogenates; value ranges from 30-230; assay type: tissue-based
Butyrylcholinesterase [25] = target: T1, Butyrylcholinesterase; experiment: In vitro inhibitory concentration against Butyrylcholinesterase of horse serum; value ranges from 0.34-1.03; summary of the method: as §1
[26] = target: T4, Amine oxidase [flavin-containing] B; experiment: In vitro inhibitory concentration against Monoamine oxidase B of rat brain homogenates; assay type: tissue-based
[27] = target: T3, Amine oxidase [flavin-containing] A; experiment: In vitro inhibitory concentration against Monoamine oxidase A of rat brain homogenates; value ranges from 5.6-19.6; assay type: tissue-based
Acetylcholinesterase [28] = target: T2, Acetylcholinesterase; experiment: In vitro inhibitory concentration against purified Acetylcholinesterase of human erythrocytes; value ranges from 0.012-0.014
Acetylcholinesterase [29] = target: T2, Acetylcholinesterase; experiment: In vitro inhibitory concentration against purified Acetylcholinesterase of human erythrocytes; value ranges from 0.12-0.41
[30] = target: T3, Amine oxidase [flavin-containing] A; experiment: In vitro inhibitory concentration against Monoamine oxidase A of rat brain homogenates; value ranges from 9-52; assay type: tissue-based
Butyrylcholinesterase [31] = target: T1, Butyrylcholinesterase; experiment: In vitro inhibitory concentration against Butyrylcholinesterase of horse serum; value ranges from 0.76-4.2; summary of the method: as §1
[32] = target: T3, Amine oxidase [flavin-containing] A; experiment: biochemical; assay type: tissue-based, Brain
Acetylcholinesterase [33] = target: T2, Acetylcholinesterase; experiment: In vitro inhibitory concentration against purified Acetylcholinesterase of human erythrocytes; value ranges from 8.99-49.4
Butyrylcholinesterase [34] = target: T1, Butyrylcholinesterase; experiment: In vitro inhibitory concentration against Butyrylcholinesterase of horse serum; value ranges from 0.21-1.26; summary of the method: as §1
Acetylcholinesterase [35] = target: T2, Acetylcholinesterase; experiment: In vitro inhibitory concentration against purified Acetylcholinesterase of human erythrocytes
[36] = target: T3, Amine oxidase [flavin-containing] A; experiment: In vitro inhibitory concentration against Monoamine oxidase A of rat brain homogenates; value ranges from 2-8; assay type: tissue-based
[37] = target: T4, Amine oxidase [flavin-containing] B; experiment: In vitro inhibitory concentration against Monoamine oxidase B of rat brain homogenates; value ranges from 75-200
Acetylcholinesterase [38] = target: T2, Acetylcholinesterase; experiment: In vitro inhibitory concentration against purified Acetylcholinesterase of human erythrocytes; value ranges from 26.2-5898
Butyrylcholinesterase [39] = target: T1, Butyrylcholinesterase; experiment: In vitro inhibitory concentration against Butyrylcholinesterase of horse serum; value ranges from 0.28-0.30; summary of the method: as §1
Acetylcholinesterase [40] = target: T2, Acetylcholinesterase; remark: listed apart in the source

T1 sequence (Q9N1N9 whole entry): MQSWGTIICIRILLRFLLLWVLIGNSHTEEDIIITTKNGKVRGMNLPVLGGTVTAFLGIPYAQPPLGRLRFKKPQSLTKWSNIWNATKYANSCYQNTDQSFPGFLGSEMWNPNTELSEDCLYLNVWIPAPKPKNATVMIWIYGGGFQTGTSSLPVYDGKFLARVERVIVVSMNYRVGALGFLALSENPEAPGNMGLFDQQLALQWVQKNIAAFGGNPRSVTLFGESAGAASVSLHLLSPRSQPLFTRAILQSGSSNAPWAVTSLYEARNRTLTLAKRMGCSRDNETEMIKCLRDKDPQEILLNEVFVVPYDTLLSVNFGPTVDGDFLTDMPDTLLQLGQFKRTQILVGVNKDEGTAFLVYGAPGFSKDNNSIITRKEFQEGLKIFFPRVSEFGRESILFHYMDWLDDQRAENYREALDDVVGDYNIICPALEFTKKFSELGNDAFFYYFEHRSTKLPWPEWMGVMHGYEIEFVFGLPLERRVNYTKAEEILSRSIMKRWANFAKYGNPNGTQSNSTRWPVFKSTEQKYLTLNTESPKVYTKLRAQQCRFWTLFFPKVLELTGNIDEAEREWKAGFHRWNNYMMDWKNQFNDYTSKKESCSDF

Structure (SMILES): COc1ccc(N(C)C(=O)Oc2ccc3c(c2)C(N)CC3)cc1 (stereo not drawn)
- IC50 (Butyrylcholinesterase [1]): 9.91 µM
- IC50 (Acetylcholinesterase [2]): 300 nM

Structure (SMILES): C#CCNCCc1cccc(OC(=O)N(C)C)c1
- IC50 (Butyrylcholinesterase [3]): 210 nM
- IC50 (Acetylcholinesterase [4]): 220 nM
- IC50 [5]: 2700 nM
- IC50 [6]: 24 µM

Structure (SMILES): C#CCN(C)C(C)Cc1cccc(OC(=O)N(C)CCCCCC)c1 (stereo not drawn)
- K obs [7]: 14 min⁻¹
- IC50 [8]: 1500 nM
- Bimolecular carbamoylation rate constant (ki) [9]: 1035 M⁻¹ min⁻¹
- K obs [10]: 30 min⁻¹
- K obs [11]: 15 min⁻¹
- K obs [12]: 23 min⁻¹
- IC50 [13]: 20 µM
- K obs [14]: 55 min⁻¹
- IC50 (Butyrylcholinesterase [15]): 720 nM
- IC50 (Acetylcholinesterase [16]): 3.06 µM
- K obs [17]: 63 min⁻¹

Structure (SMILES): C#CCN(C)C(C)Cc1cccc(OC(=O)N(C)C)c1 (stereo not drawn)
- IC50 (Acetylcholinesterase [18]): 1640 nM
- IC50 [19]: 120 nM
- IC50 (Butyrylcholinesterase [20]): 750 nM
- IC50 [21]: 800 nM

Structure (SMILES): C#CCN(C)C1CCc2c(OC(=O)N(C)CC)cccc21 (stereo not drawn)
- IC50 (Butyrylcholinesterase [22]): 790 nM
- IC50 (Acetylcholinesterase [23]): 14.9 µM

Structure (SMILES): CN(C)C(=O)Oc1ccc2c(c1)C(N)CC2 (stereo not drawn)
- IC50 [24]: 80 µM
- IC50 (Butyrylcholinesterase [25]): 630 nM

Structure (SMILES): CN(C)C(=O)Oc1cccc2c1CCC2N(C)C (stereo not drawn)
- IC50 [26]: > 1 mM
- IC50 [27]: 10 µM
- IC50 (Acetylcholinesterase [28]): 13 nM

Structure (SMILES): CNCCc1cccc(OC(=O)N(C)C)c1
- IC50 (Acetylcholinesterase [29]): 280 nM
- IC50 [30]: 22 µM
- IC50 [26]: > 1 mM

Structure (SMILES): CCN(C)C(=O)Oc1ccc2c(c1)C(N)CC2 (stereo not drawn)
- IC50 (Butyrylcholinesterase [31]): 1900 nM
- IC50 [32]: 12.9 µM
- IC50 (Acetylcholinesterase [33]): 19 µM
- IC50 [26]: > 1 mM

Structure (SMILES): C#CCN(C)[C@@H]1CCc2ccc(OC(=O)N(C)CC)cc21
- IC50 (Butyrylcholinesterase [34]): 550 nM
- IC50 (Acetylcholinesterase [35]): 1.2 mM
- IC50 [36]: 4 µM

Structure (SMILES): C#CCNC1CCc2ccc(OC(=O)N(C)CC)cc2C1 (stereo not drawn)
- IC50 [37]: 120 µM
- IC50 (Acetylcholinesterase [38]): 204 µM
- IC50 (Butyrylcholinesterase [39]): 290 nM

Structure (SMILES): CCN(C)C(=O)Oc1cccc2c1C(N)CC2 (stereo not drawn)
- IC50 [26]: > 1 mM
- IC50 (Acetylcholinesterase [40]): 10.5 µM
